Reference: PubChem BioAssay AID493238 (Broad Institute, 2011)
“And” between values parts separate entries of the source, which are not always exact repeats. Equal values may be shown once. The source made the active and inactive calls.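 Rule for the calls: active = VEGF mRNA rise whose fitted curve reaches 40% activation within the highest concentration tested on that sample; inactive = the rest, including effects opposite to expected.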

Test system: U2OS VEGF mRNA induction, RT-PCR
Assay: activators raising VEGF transcript levels – cell-based, U2OS, RT-PCR, dry powder, set 2, orthogonal assay for HIF pathway activator project, dose response (AID 493238)
Conditions: not given
How it was run: (§1)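 Test system: human U2OS osteosarcoma cells, endogenous VEGF-A mRNA / Quantity: 2,000 cells/well / Times: 24 h pre-growth at 37 °C, 24 h compound treatment / Signal: TaqMan RT-qPCR, VEGF-A (FAM) with beta-actin (VIC) / Control set: DMSO as negative control / Replication: duplicates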

SMILES | AC40
Oc1ccc(CNC2CCc3ccccc32)c2cccnc12 (configuration not stated) | 35.1 µM
CC(C)(C)CCNc1nc(-c2ccccn2)nnc1-c1ccccc1 | 0.768 µM and 0.974 µM
c1ccc(-c2nnc(-c3ccccn3)nc2NCCN2CCOCC2)cc1 | 8.15 µM
c1ccc(-c2cccc(CNc3nc(-c4ccccn4)nnc3-c3ccccc3)c2)cc1 | 0.601 µM
Clc1cccc(CNc2nc(-c3ccccn3)nnc2-c2ccccc2)c1 | 0.87 µM
Cc1ccc(CNc2nc(-c3ccccn3)nnc2-c2ccccc2)cc1 | 0.892 µM
O=C(Nc1cn2ccccc2n1)c1cc(-c2ccccc2)on1 | 18.6 µM
c1ccc(-c2nnc(-c3ccccn3)nc2NCc2cccnc2)cc1 | 2.84 µM
OCC1CCN(Cc2ccc(O)c3ncccc23)CC1 | 3.56 µM
c1ccc(-c2nnc(-c3ccccn3)nc2NCCc2ccccn2)cc1 | 5.54 µM
c1ccc(-c2nnc(-c3ccccn3)nc2Nc2cnc3ccccc3n2)cc1 | 1.1 µM
OCC1CCN(c2nc(-c3ccccn3)nnc2-c2ccccc2)CC1 | 10.5 µM
O=C(NCCCO)c1cc(-c2ccccc2)on1 | 11.5 µM
O=C(NCCCN1CCOCC1)c1cc(-c2ccccc2)on1 | 23 µM
Cc1ccccc1CNc1nc(-c2ccccn2)nnc1-c1ccccc1 | 1.02 µM
CN(C)c1nc(-c2ccccn2)nnc1-c1ccccc1 | 8.23 µM
C[C@@H](Nc1nc(-c2ccccn2)nnc1-c1ccccc1)c1ccccc1 | 2.22 µM
COc1cccc(CNc2nc(-c3ccccn3)nnc2-c2ccccc2)c1 | 1.78 µM
N#CC1(c2ccccc2)CCN(Cc2ccc(O)c3ncccc23)CC1 | 28.3 µM
CCCCNC(=O)c1cc(-c2ccccc2)on1 | 14.6 µM
c1ccc(-c2nnc(-c3ccccn3)nc2NCC2CC2)cc1 | 2.4 µM
C=CCNc1nc(-c2ccccn2)nnc1-c1ccccc1 | 4.47 µM

SMILES | AC40
Cc1ccc(Nc2nc(-c3ccccn3)nnc2-c2ccccc2)cn1 | 6.12 µM
Cn1c(-c2ccccc2)cnc1NC(=O)c1cc(-c2ccccc2)on1 | 35.2 µM
O=C(Nc1ncc2ccccc2n1)c1cc(-c2ccccc2)on1 | 36.2 µM
c1ccc(-c2ccc(CNc3nc(-c4ccccn4)nnc3-c3ccccc3)cc2)cc1 | 0.303 µM
C[C@H](Nc1nc(-c2ccccn2)nnc1-c1ccccc1)C1CCCCC1 | 1.39 µM
O=C(NCCCn1ccnc1)c1cc(-c2ccccc2)on1 | 10.7 µM
Cn1c(-c2ccccc2)cnc1Nc1nc(-c2ccccn2)nnc1-c1ccccc1 | 3.33 µM
CN1CCN(c2nc(-c3ccccn3)nnc2-c2ccccc2)CC1 | 5.95 µM
Oc1ccc(CN2CCC3CCCCC3C2)c2cccnc12 (configuration not stated) | 3.2 µM
c1ccc(CNc2nc(-c3ccccn3)nnc2-c2ccccc2)cc1 | 1.6 µM
c1ccc(-c2nnc(-c3ccccn3)nc2N2CCC(C3CCCCC3)C2)cc1 (configuration not stated) | 0.843 µM
c1ccc(-c2nnc(-c3ccccn3)nc2NCc2ccccn2)cc1 | 4.53 µM
CC(C)(C)OC(=O)N1CCN(Cc2ccc(O)c3ncccc23)CC1 | 10.2 µM
c1ccc(-c2nnc(-c3ccccn3)nc2Nc2nc3ccccc3s2)cc1 | 0.51 µM
c1ccc(-c2nnc(-c3ccccn3)nc2NCC2CCOCC2)cc1 | 7.58 µM
C[C@@H](Nc1nc(-c2ccccn2)nnc1-c1ccccc1)C1CCCCC1 | 0.571 µM
c1ccc(-c2nnc(-c3ccccn3)nc2N2CCC(N3CCOCC3)CC2)cc1 | 6.52 µM
Oc1ccc(CN2CCc3ccccc3C2)c2cccnc12 | 5.31 µM and 5.35 µM
c1ccc(-c2nnc(-c3ccccn3)nc2NCCCN2CCOCC2)cc1 | 6.5 µM
CC(C)(C)c1ccc(CNc2nc(-c3ccccn3)nnc2-c2ccccc2)cc1 | 0.397 µM
Cc1cccc(Nc2nc(-c3ccccn3)nnc2-c2ccccc2)n1 | 2.98 µM
O=C(c1cc(-c2ccccc2)on1)N1CCN(c2ccncc2)CC1 | > 38 µM (inactive)

SMILES | AC40
c1ccc(CCNc2nc(-c3ccccn3)nnc2-c2ccccc2)cc1 | 4.92 µM
c1ccc(-c2nnc(-c3ccccn3)nc2N2CCN(c3ccncc3)CC2)cc1 | 2.12 µM
c1ccc(-c2cnc(Nc3nc(-c4ccccn4)nnc3-c3ccccc3)s2)cc1 | 0.4 µM
Oc1ccc(CN2CCC(Cc3ccccc3)CC2)c2cccnc12 | 6.76 µM
c1ccc(-c2nnc(-c3ccccn3)nc2N2CCC(c3ccccc3)C2)cc1 (configuration not stated) | 1.52 µM
COc1ccccc1N1CCN(Cc2ccc(O)c3ncccc23)CC1 | 0.519 µM
Oc1ccc(CNC2Cc3ccccc3C2)c2cccnc12 | 10.7 µM
O=C(NC1CCc2ccccc2C1)c1cc(-c2ccccc2)on1 (configuration not stated) | > 38 µM (inactive)
CC1CN(Cc2ccc(O)c3ncccc23)CC(C)O1 (configuration not stated) | 9.15 µM
CC(Nc1nc(-c2ccccn2)nnc1-c1ccccc1)c1ccccc1 (configuration not stated) | 1.37 µM
O=C(NCCCCO)c1cc(-c2ccccc2)on1 | 5.01 µM
CC(C)(C)CCNC(=O)c1cc(-c2ccccc2)on1 | > 38 µM (inactive)
O=C(NCC1CC1)c1cc(-c2ccccc2)on1 | 17.2 µM
OCCCNc1nc(-c2ccccn2)nnc1-c1ccccc1 | 8.34 µM
Cc1cccc(CNc2nc(-c3ccccn3)nnc2-c2ccccc2)c1 | 1.45 µM
COc1ccc(CNc2nc(-c3ccccn3)nnc2-c2ccccc2)cc1 | 1.92 µM
c1ccc(-c2nnc(Nc3nc(-c4ccccn4)nnc3-c3ccccc3)s2)cc1 | 1.3 µM
Cc1ccc(CNc2nc(-c3ccccn3)nnc2-c2ccccc2)cc1C | 0.772 µM
c1ccc(-c2nnc(-c3ccccn3)nc2NCC2CCCCC2)cc1 | 1.3 µM
c1ccc(-c2csc(Nc3nc(-c4ccccn4)nnc3-c3ccccc3)n2)cc1 | 0.597 µM
O=C(NCCN1CCOCC1)c1cc(-c2ccccc2)on1 | 28.8 µM

Test system: not listed separately
Assay: as above
Conditions: U2OS VEGF mRNA induction, RT-PCR; at 38 µM (top of the series)
How it was run: as §1

SMILES | activation
O=C(NCCN1CCCCC1)c1cc(-c2ccccc2)on1 | -5.63% (inactive)
O=C(Nc1nc(-c2ccccc2)cs1)c1cc(-c2ccccc2)on1 | -5.33% (inactive)
Cc1cccc(CNC(=O)c2cc(-c3ccccc3)on2)c1 | 8.64% (inactive)
O=C(NCc1ccccc1)c1cc(-c2ccccc2)on1 | -10.1% (inactive)
Cc1ccccc1CNC(=O)c1cc(-c2ccccc2)on1 | 35.3% (inactive)
CN(C)CCNC(=O)c1cc(-c2ccccc2)on1 | 5.67% (inactive)
O=C(Nc1ccc2ccccc2n1)c1cc(-c2ccccc2)on1 | 4.54% (inactive)
O=C(c1cc(-c2ccccc2)on1)N1CCC(N2CCCC2)CC1 | 13.9% (inactive)
CN1CCN(C(=O)c2cc(-c3ccccc3)on2)CC1 | 5.56% (inactive)
Cn1c(NC(=O)c2cc(-c3ccccc3)on2)nc2ccccc21 | -9.2% (inactive)
O=C(c1cc(-c2ccccc2)on1)N1CCc2cccnc21 | 5.33% (inactive)
Cc1cccc(NC(=O)c2cc(-c3ccccc3)on2)n1 | 16.6% (inactive)
Cc1ccc(CNC(=O)c2cc(-c3ccccc3)on2)cc1 | 8.66% (inactive)
O=C(c1cc(-c2ccccc2)on1)N1CCC(CO)CC1 | 9.68% (inactive)
O=C(Nc1nnc(-c2ccccc2)s1)c1cc(-c2ccccc2)on1 | -3.69% (inactive)
O=C(NC1Cc2ccccc2C1)c1cc(-c2ccccc2)on1 | 2.5% (inactive)
O=C(c1cc(-c2ccccc2)on1)N1CCC(N2CCOCC2)CC1 | 2.34% (inactive)
O=C(NCC1CCCCC1)c1cc(-c2ccccc2)on1 | -2.71% (inactive)
O=C(Nc1cnc2ccccc2c1)c1cc(-c2ccccc2)on1 | -1.59% (inactive)
Cc1ccc(NC(=O)c2cc(-c3ccccc3)on2)cn1 | 4.7% (inactive)
O=C(Nc1nc2ccccc2s1)c1cc(-c2ccccc2)on1 | 18.7% (inactive)
O=C(Nc1ncc(-c2ccccc2)o1)c1cc(-c2ccccc2)on1 | -1.45% (inactive)
